Experimental data: ChEMBL document CHEMBL2040727, “Substituted thiazoles VI. Synthesis and antitumor activity of new 2-acetamido- and 2 or 3-propanamido-thiazole analogs” (2012)

Legend:
Format in all cases: functional
PC-3 = experiment: Growth inhibition of human PC3 cells at 10 uM after 48 hrs by coulter counter analysis; conditions: PC-3, 48 h, read-out: GI
Outline: (§1)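 Single-dose NCI 60-line panel screen of test compounds. Cells grown in RPMI 1640 with 10% FBS. Compounds dissolved in DMSO, then diluted in phosphate buffer saline (final DMSO below 1%). Wells run in duplicate at 6 × 10⁴ cells/ml. Controls held PBS and DMSO at matching dilutions. Incubation 48 h at 37 °C under humidified 5% CO2. Cells diluted tenfold in saline and counted by Coulter counter. Percent growth inhibition taken from mean-graph of treated-cell growth.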

TK-10 = experiment: Growth inhibition of human TK10 cells at 10 uM after 48 hrs by coulter counter analysis; conditions: TK-10, 48 h, read-out: GI
Outline: (§2)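 Single-dose screen in the NCI 60 cell line panel. Cells grown in RPMI 1640 with 10% FBS. Compounds dissolved in DMSO and diluted in phosphate buffered saline, final DMSO under 1%. Duplicate wells seeded from culture at 6 × 10⁴ cells/ml. Incubated 48 h at 37 °C, humidified, 5% CO2. Cells diluted tenfold in saline and Coulter-counted. Percent growth inhibition computed against PBS/DMSO controls.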

HL-60(TB) = experiment: Growth inhibition of human HL-60(TB) cells at 10 uM after 48 hrs by coulter counter analysis; conditions: HL-60, 48 h, read-out: GI
Outline: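 Cells grown in RPMI 1640 with 10% FBS. Compound was dissolved in DMSO and diluted in PBS (under 1% DMSO final), then added in duplicate wells to culture at 6 × 10⁴ cells/ml. PBS/DMSO vehicle controls were included. Incubated at 37 °C, humidified 5% CO₂, for 48 h. Cells were diluted 10-fold in saline and Coulter-counted. Single-dose NCI-60 screen, read as percent growth inhibition.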

SNB-19 = experiment: Growth inhibition of human SNB19 cells at 10 uM after 48 hrs by coulter counter analysis; conditions: SNB-19, 48 h, read-out: GI; outline: as §1
SK-MEL-28 = experiment: Growth inhibition of human SK-MEL-28 cells at 10 uM after 48 hrs by coulter counter analysis; conditions: SK-MEL-28, 48 h, read-out: GI; outline: as §1
DU-145 = experiment: Growth inhibition of human DU145 cells at 10 uM after 48 hrs by coulter counter analysis; conditions: DU-145, 48 h, read-out: GI; outline: as §1
HOP-62 = experiment: Growth inhibition of human HOP62 cells at 10 uM after 48 hrs by coulter counter analysis; conditions: HOP-62, 48 h, read-out: GI; outline: as §1
A549 = experiment: Growth inhibition of human A549/ATCC cells at 10 uM after 48 hrs by coulter counter analysis; conditions: A549, 48 h, read-out: GI; outline: as §1
UACC-257 = experiment: Growth inhibition of human UACC257 cells at 10 uM after 48 hrs by coulter counter analysis; conditions: UACC-257, 48 h, read-out: GI; outline: as §2
786-0 = experiment: Growth inhibition of human 786-0 cells at 10 uM after 48 hrs by coulter counter analysis; conditions: 786-0, 48 h, read-out: GI; outline: as §1
HCT-116 = experiment: Growth inhibition of human HCT116 cells at 10 uM after 48 hrs by coulter counter analysis; conditions: HCT-116, 48 h, read-out: GI; outline: as §1
EKVX = experiment: Growth inhibition of human EKVX cells at 10 uM after 48 hrs by coulter counter analysis; conditions: read-out: GI; outline: as §1
K562 = experiment: Growth inhibition of human K562 cells at 10 uM after 48 hrs by coulter counter analysis; conditions: K562, 48 h, read-out: GI; outline: as §1
CCRF-CEM = experiment: Growth inhibition of human CCRF-CEM cells at 10 uM after 48 hrs by coulter counter analysis; conditions: read-out: GI; outline: as §1
SK-OV-3 = experiment: Growth inhibition of human SKOV3 cells at 10 uM after 48 hrs by coulter counter analysis; conditions: SK-OV-3, 48 h, read-out: GI; outline: as §1
U-251 = experiment: Growth inhibition of human U251 cells at 10 uM after 48 hrs by coulter counter analysis; conditions: U-251, 48 h, read-out: GI; outline: as §2
SNB-75 = experiment: Growth inhibition of human SNB75 cells at 10 uM after 48 hrs by coulter counter analysis; conditions: SNB-75, 48 h, read-out: GI; outline: as §2
RXF 393 = experiment: Growth inhibition of human RXF393 cells at 10 uM after 48 hrs by coulter counter analysis; conditions: RXF 393, 48 h, read-out: GI; outline: as §1
A498 = experiment: Growth inhibition of human A498 cells at 10 uM after 48 hrs by coulter counter analysis; conditions: A498, 48 h, read-out: GI; outline: as §1
NCI-H460 = experiment: Growth inhibition of human NCI-H460 cells at 10 uM after 48 hrs by coulter counter analysis; conditions: NCI-H460, 48 h, read-out: GI; outline: as §1
HT-29 = experiment: Growth inhibition of human HT-29 cells at 10 uM after 48 hrs by coulter counter analysis; conditions: HT-29, 48 h, read-out: GI; outline: as §1
CAKI-1 = experiment: Growth inhibition of human Caki1 cells at 10 uM after 48 hrs by coulter counter analysis; conditions: CAKI-1, 48 h, read-out: GI; outline: as §1
MOLT-4 = experiment: Growth inhibition of human MOLT4 cells at 10 uM after 48 hrs by coulter counter analysis; conditions: MOLT-4, 48 h, read-out: GI; outline: as §1
NCI-H23 = experiment: Growth inhibition of human NCI-H23 cells at 10 uM after 48 hrs by coulter counter analysis; conditions: NCI-H23, 48 h, read-out: GI; outline: as §1

Compound | inhibition of growth at 10 µM (PC-3) | inhibition of growth at 10 µM (TK-10) | inhibition of growth at 10 µM (HL-60(TB)) | inhibition of growth at 10 µM (SNB-19) | inhibition of growth at 10 µM (SK-MEL-28) | inhibition of growth at 10 µM (DU-145) | inhibition of growth at 10 µM (HOP-62) | inhibition of growth at 10 µM (A549) | inhibition of growth at 10 µM (UACC-257) | inhibition of growth at 10 µM (786-0) | inhibition of growth at 10 µM (HCT-116) | inhibition of growth at 10 µM (EKVX) | inhibition of growth at 10 µM (K562) | inhibition of growth at 10 µM (CCRF-CEM) | inhibition of growth at 10 µM (SK-OV-3) | inhibition of growth at 10 µM (U-251) | inhibition of growth at 10 µM (SNB-75) | inhibition of growth at 10 µM (RXF 393) | inhibition of growth at 10 µM (A498) | inhibition of growth at 10 µM (NCI-H460) | further results
CCOC(=O)c1sc(NC(=O)C(C)N2CCOCC2)nc1C (stereo not drawn) | < 10% | < 10% | < 10% | < 10% | < 10% | < 10% | < 10% | < 10% | < 10% | < 10% | < 10% | < 10% | < 10% | < 10% | < 10% | < 10% | 24.4% | < 10% | < 10% | < 10% | inhibition of growth at 10 µM (HT-29): < 10%; inhibition of growth at 10 µM (CAKI-1): < 10%; inhibition of growth at 10 µM (MOLT-4): < 10%; inhibition of growth at 10 µM (NCI-H23): < 10%
CCOC(=O)c1sc(NC(=O)C(C)N2CCN(C)CC2)nc1C (stereo not drawn) | < 10% | < 10% | < 10% | < 10% | < 10% | < 10% | < 10% | < 10% | < 10% | < 10% | < 10% | < 10% | < 10% | < 10% | < 10% | < 10% | < 10% | < 10% | < 10% | < 10% | inhibition of growth at 10 µM (HT-29): < 10%; inhibition of growth at 10 µM (CAKI-1): < 10%; inhibition of growth at 10 µM (MOLT-4): < 10%; inhibition of growth at 10 µM (NCI-H23): < 10%
